# Screening results: PubChem BioAssay, The Scripps Research Institute Molecular Screening Center
# In the library only some 3% were active in any assay of this set; here they are far more common.
# S1P1 ag-PAM – activates or potentiates agonism at human S1P1 receptor | activation, % at 9.5 µM | AID 449 | S1P1 CRE-bla cells, forskolin, beta-lactamase FRET, potentiator mode; S1P1 agonist co-added at EC20, 2 nM; 100% = saturating reference agonist, 0% = basal | 56,000 compounds, 0.57% hits;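 active = activation above a cutoff set at the mean activation of all tested compounds plus 3 SD, cut at about 54% in these data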;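 also: forskolin at 4 µM as EC80 and the EC20 agonist is SEW2871; 100% = SEW2871 at its EC100 plus forskolin at EC80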
# S1P3 agonist – S1P3 (human) receptor agonism; Q99500; 60,000 compounds, 0.1% hits; activation, % at 4.5 µM; S1P3 NFAT-BLA reporter cells, FRET ratio; relative to 1 µM S1P, basal subtracted;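 active = activation above the screen-wide mean plus 3 SD, cut at about 4.5% in these data, passing the limit was not always enough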
#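 Assay system: CHO cells stably expressing human S1P3, Gα16 and NFAT-β-lactamase reporter. Timing: overnight plating, 4 h compound 37 °C, 2 h substrate RT. Signal: β-lactamase FRET emission ratio 460/535 nm. Measure: percent activation versus median 1 µM S1P response, basal-subtracted, per plate. Repeats: primary screen single test, confirmation screen in triplicate.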
# HTR1A agonist – activates the human 5-HT1a serotonin receptor | AID 567 | P08908 | CHO 5-HT1a Ga15 NFAT-bla reporter, FRET ratio; 0% basal, 100% maximal reference agonist | 65,000 compounds, 0.56% hits | activation, % at 10 µM;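 active = activation above the screen-wide mean activation plus 3 SD, cut at about 19% in these data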;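 also: 0% = DMSO wells and 100% = 5-CT at EC100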
# 5-HT1A blocker – antagonists of human 5-HT1a serotonin receptor; P08908; CHO 5-HT1a Ga15 NFAT-bla reporter, antagonist mode; inhibition, % at 10 µM; 62,000 compounds, 0.68% hits;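 active = inhibition above the mean of all tested compounds plus 3 SD, cut at about 43% in these data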;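 also: receptor stimulated by 5-CT agonist at 100 nM near EC80; beta-lactamase reporter measured by ratiometric fluorescence of a cleavable substrate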
# 5HT1E antag – 5-HT1E (human) receptor antagonism. P28566. inhibition, % at 6 µM. CHO 5-HT1E Ga15 NFAT-bla reporter, FRET, antagonist. 65,000 compounds, 0.99% hits;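 active = inhibition above a set limit, the mean inhibition across every tested compound plus 3 SD, cut at about 29% in these data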;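 also: signal is the 460 over 535 nm emission ratio of beta-lactamase substrate; 0% = agonist plus DMSO wells and 100% = wells without agonist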
# Target sequence (P28566 whole entry, looked up): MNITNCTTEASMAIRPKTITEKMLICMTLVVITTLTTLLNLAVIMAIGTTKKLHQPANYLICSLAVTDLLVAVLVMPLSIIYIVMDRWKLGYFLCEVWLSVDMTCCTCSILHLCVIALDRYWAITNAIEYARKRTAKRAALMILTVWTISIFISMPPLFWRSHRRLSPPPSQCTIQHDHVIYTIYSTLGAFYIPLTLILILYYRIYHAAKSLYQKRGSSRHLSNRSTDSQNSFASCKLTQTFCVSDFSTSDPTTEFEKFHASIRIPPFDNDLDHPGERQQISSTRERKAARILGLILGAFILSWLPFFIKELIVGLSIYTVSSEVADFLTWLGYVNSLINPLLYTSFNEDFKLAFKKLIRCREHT
# HTR1E agonist – agonists of human 5-HT1E serotonin receptor; CHO 5-HT1E Ga15 NFAT-bla reporter, FRET; 0% DMSO wells, 100% control agonist wells; P28566; activation, % at 6 µM; 65,000 compounds, 0.69% hits; AID 574;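 active = activation above a set limit, the screen-wide mean activation plus 3 SD, cut at about 8.5% in these data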;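 also: 100% = positive control agonist at 1 µM giving full maximal response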
# The depositor's hits bear a star; . = no result shown.
SMILES,S1P1 ag-PAM,S1P3 agonist,HTR1A agonist,5-HT1A blocker,5HT1E antag,HTR1E agonist
CCOc1ccc(OCC)c(NC(=O)C2CCCN(c3nc(C)cc(C)n3)C2)c1 (configuration not stated),3,0,0,7,-6,0
CCOc1ccccc1NC(=O)c1ccccc1-c1nc(-c2ccccc2)no1,-4,-1,2,46*,-14,1
Nc1nonc1C(=O)OCC(=O)N1CCCCC1,4,0,0,5,6,1
Nc1nc(-c2ccccc2)nc(-c2ccccc2O)n1,20,0,-3,51*,8,0
Cc1c(-c2ccccc2)nc(N)c(C#N)c1-c1ccco1,-81,0,17,-2,31*,0
COc1ccc(CC(C)N2CCN(c3ccccc3OC)CC2)cc1OC (configuration not stated),5,-1,0,98*,7,1
CCOC(=O)COn1c(=O)c(=O)n(O)c2ccccc21,.,-1,0,8,-8,0
O=C1CC(Sc2nnnn2C2CCCCC2)C(=O)N1c1ccccc1 (configuration not stated),-26,-1,-2,44*,23,0
CCN1C(=O)c2ccccc2S(=O)c2ccc(C(=O)NCCCN3CCCC3=O)cc21 (configuration not stated),-6,0,0,9,30*,-1
CC(=O)N1CCN(c2ccc(NCc3ccc4c(c3)OCO4)cc2)CC1,-26,0,43*,-7,-3,0
Cc1ccnc2nc(C(=O)N3CCN(S(=O)(=O)c4ccccc4)CC3)nn12,1,0,0,-8,-2,1
CCOc1ccc(N(CC(=O)Nc2ccccc2C)S(=O)(=O)c2c(C)noc2C)cc1,1,-2,0,30,46*,0
Cc1ccc2[nH]c(=O)c(N3CCOCC3)c(-c3ccccc3)c2c1,.,0,4,52*,11,0
COc1ccc(C)cc1NC(=O)c1cnc2sccn2c1=O,-4,0,-2,-12,-4,0
c1ccc(-c2nc(Sc3ncnc4c3cnn4-c3ccccc3)n[nH]2)cc1,14,-1,-1,0,-16,0
CSc1cccc(NC(=O)COc2ccccc2)c1,.,0,-2,-11,-2,0
COc1ccc(C(c2nnnn2Cc2cccs2)N2CCN(c3ccccc3F)CC2)cc1 (configuration not stated),-6,-2,-2,32,2,0
O=C(Nc1ncnc2c1CCC2)C12CC3CC(CC(C3)C1)C2,-2,-1,40*,2,16,0
CCOC(=O)CS(=O)(=O)c1nc(-c2ccccc2)cc(C(F)(F)F)n1,2,-1,-7,105*,108*,5
O=C(NCCCn1ccnc1)c1ccncc1,-13,-1,0,0,-7,1
CC(C)c1c(O)nc(SCC(=O)Nc2ccc3c(c2)CCC3)[nH]c1=O,12,0,2,-6,-7,0
CC1CCN(C(=O)CN2C(=O)c3ccccc3S2(=O)=O)CC1,-12,-1,38*,0,-7,-1
CN1/C(=C\C(=O)COc2ccc3c(c2)OCO3)C(C)(C)c2ccccc21,29,-1,-5,10,1,14*
CCOc1ccc(-c2[nH]ncc2Oc2ccccc2OC)c(O)c1,-4,0,-4,-3,-3,1
CCS(=O)(=O)CCSc1nc2ccccc2o1,.,0,0,-9,-1,1
SMILES,S1P1 ag-PAM,S1P3 agonist,HTR1A agonist,5-HT1A blocker,5HT1E antag,HTR1E agonist
CC(=O)N1C=CN(C(C)=O)C(c2cn(C)c3ccccc23)C1c1cn(C)c2ccccc12 (configuration not stated),69*,-2,-3,29,-6,-1
O=C1N[C@@H](Cc2cnc[nH]2)C(=O)N2CCC[C@@H]12,-17,-3,-1,.,-6,1
O=C(NC1CCCCC1)C1CCN(c2cnccn2)CC1,-7,1,-5,-1,-5,0
Cc1c(=O)n(OCc2ccccc2F)c2ccccc2[n+]1[O-],-15,0,25*,-4,-9,-1
N=c1sccn1CC(=O)Nc1cccc(Oc2ccccc2)c1,-29,-1,-5,46*,11,0
Fc1ccc(COc2ccc(/C=N/n3cnnc3)cc2)cc1,64*,-1,-2,2,4,1
CCOC(=O)N1CCC(N2Cc3cccc(C(=O)N4CC(C)CC(C)C4)c3C2=O)CC1 (configuration not stated),15,0,0,3,-3,0
O=C(Nc1c(F)cc(F)cc1Br)c1cc(-c2ccc(O)cc2)on1,99*,0,3,16,-11,2
C=CCn1c(Cc2csc(N)n2)nnc1SCc1ccc(C(=O)OC)cc1,.,0,0,-9,-2,-2
CCc1cc(C(=O)Nc2ccccc2)cs1,16,0,-3,10,2,-2
Cc1cc(-c2nn3c(-c4ccccc4)nnc3s2)c2ccccc2n1,-111,0,-1,0,30*,2
CC(C(=O)Nc1nc2ccccc2[nH]1)N1C(=O)C2CC=CCC2C1=O (configuration not stated),-5,1,-1,12,1,1
Cc1oc(-c2ccccc2)nc1Cn1cccc1C1=NC(c2ccccc2)CO1 (configuration not stated),104*,-1,0,32,4,0
COc1ccccc1N=c1scc(-c2ccc3c(c2)NC(=O)CO3)n1CC1CCCO1 (configuration not stated),8,1,1,6,-2,0
Oc1c(C(Nc2ccccn2)c2ccccn2)ccc2cccnc12 (configuration not stated),12,0,-2,48*,43*,0
Clc1ccccc1OCCCCN1CCCC1,-30,-1,-1,17,4,15*
COc1ccccc1-c1cc(C(F)(F)F)nc(S(=O)(=O)CCCC(=O)NC(C)C)n1,-13,1,-1,40,48*,5
COc1ccccc1NC(=O)c1cc2ccc(O)cc2o/c1=N\O,-4,0,3,7,17,1
Cc1cc(C)nc(NCC(O)COc2ccccc2C)n1 (configuration not stated),4,-1,-1,10,-5,0
COc1cc(-c2nn3c(Cc4ccccc4)nnc3s2)cc(OC)c1OC,.,0,0,14,31*,0
